Source: PubChem BioAssay
In the library only some 2% were active in any assay of this set; here they are far more common.
Rpn11 inh: inhibitors of human proteasome Rpn11; O00487; human 26S proteasome, Ub4-pepOG fluorescence polarization; 20S core pre-blocked with epoxomicin; inhibition, % at 20 µM; actives 0.59% (n = 360,000); AID 588493;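 active = inhibition at 20 µM, scaled to each plate's controls, above about 33%, limit read from the data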
Scp1 inh: blocks human Scp-1 phosphatase activity | Recombinant Scp1, phosphopeptide, malachite green phosphate absorbance | actives 0.88% (n = 340,000) | inhibition, % at 20 µM | Q9GZU7;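 active = inhibition above about 50% at 20 µM, limit read from the data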
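Test system: SCP-1 catalytic domain; Buffer or medium: Acidic Tris acetate buffer with magnesium and detergent; Also added: Phosphorylated 17-residue peptide substrate; Compound: single 20 µM dose, 1% DMSO; Schedule: enzyme reaction 45 min at room temperature, colour 5 min, stabilisation 30 min; Signal: Phosphate-binding colour reagent, absorbance read at 630 nm.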
STEP inh: blocks human striatal-enriched tyrosine phosphatase. P54829. recombinant STEP, OMFP fluorogenic substrate, fluorescence. inhibition, % at 20 µM. actives 0.25% (n = 360,000). AID 588621;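 active = inhibition at 20 µM, scaled per plate between control wells, above about 37%, limit read from the data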
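medium = Bis-Tris buffer pH 6.0, 2.5 mM DTT, 0.005% Tween 20 | test system = STEP (striatal-enriched tyrosine phosphatase) enzyme, cell-free | measure = normalized % inhibition | compound dosing = 20 µM, 1% DMSO | also added = 25 µM OMFP | schedule = reaction 20 min, ambient temperature | measured by = fluorescence read at 480 nm ex / 540 nm em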
DNMT1 inh: DNMT1 (human) enzyme inhibition. P26358. DNMT1 molecular beacon, Hinp1I cleavage, fluorescence. inhibition (reported as % activation of signal), % at 10 µM. actives 0.83% (n = 360,000). AID 588458; in the data active = inhibition above about 50%
LMPTP inh: blocks human LMPTP phosphatase; P24666; recombinant LMPTP-A, OMFP fluorogenic substrate, fluorescence intensity; inhibition, % at 20 µM; actives 0.22% (n = 360,000); AID 651560;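 active = compounds that cut the enzyme signal by at least half of the control window in the single-dose screen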
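Assay system: LMPTP-A, protein tyrosine phosphatase of low molecular weight / Medium: pH 6.0 Bis-Tris buffer with DTT and Triton X-100 / Schedule: 50 min enzyme reaction at room temperature, protected from light / Measured by: endpoint fluorescence intensity from OMFP dephosphorylation / Read-out basis: % inhibition relative to no-enzyme and uninhibited control wells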
Scp1 confirm: confirmation of human Scp-1 phosphatase inhibitors. shares compounds with Scp1 inh. actives 61% (n = 2,500). inhibition, % at 20 µM. recombinant SCP-1 catalytic domain, phosphate release, malachite green absorbance
MG interference: interferes with malachite green readout, flagging false Scp-1 hits. shares compounds with Scp1 inh. Colorimetric interference counterscreen, malachite green absorbance 630 nm. apparent inhibition (interference), % at 20 µM. 2,500 tested, under 10 active. AID 540313;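 also: compounds added after enzyme reaction finished so only phosphate colour detection is probed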
Scp1 DSF: Scp-1 (human) binding by thermal shift. Recombinant SCP1, Sypro Orange thermal shift Tm. thermal shift relative to vanadate control, % at 40 µM. shares compounds with Scp1 inh. actives 25% (n = 1,500);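 active = substances whose mean melting-temperature shift, as a percentage of the reference inhibitor's shift, reaches about 5.3%, limit read from the data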
Each line names hits and unclear results; the compound was inactive in the other large screens (follow-up assays come after a bar, where shown).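 The calls were made as follows, unless noted: active = inhibition of at least 30% at 20 µM; inactive = the rest.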

C[C@H](CO)N1C[C@H](C)[C@@H](CN(C)Cc2ccc(-c3ccccc3)cc2)Oc2c(NS(=O)(=O)c3ccccc3)cccc2C1=O	Scp1 inh 62 | Scp1 confirm inactive | MG interference inactive
Cc1cc(Br)cn2c(Cc3ccccc3)c(-c3ccco3)nc12	none (no result: Scp1 inh)
Cc1ccc(SCC(=O)N(C)CC(=O)Nc2cccc(F)c2)c(C)c1	none
CCOc1ccc(N2CC(C(=O)Nc3ccc(N4CCOCC4)cc3)CC2=O)cc1 (stereo unspecified)	none | Scp1 confirm inactive | MG interference inactive
COCCNC(=O)c1ccc(N2CC3CC(C2)c2cccc(=O)n2C3)c(NC(=O)c2ccccc2Cl)c1 (stereo unspecified)	none (no result: Scp1 inh)
C[N+]1(C)CCC(=C2c3ccccc3CC(=O)c3sccc32)CC1	Scp1 inh 97 | Scp1 confirm inactive | MG interference inactive
CCOC(=O)C1=C(c2ccccc2)c2ccccc2N(S(=O)(=O)C(F)(F)F)C1C(=O)OCC (stereo unspecified)	none
CCCc1ccc(C(=O)NNC(=O)c2ccc(Br)cc2)cc1	Scp1 inh 94 | Scp1 confirm 81 | MG interference inactive | Scp1 DSF inactive
CC(=O)Nc1ccc(NC(=O)CSc2nc(N)c(NC(=O)c3ccccc3F)c(=O)[nH]2)cc1	Scp1 inh 53 | Scp1 confirm 49 | MG interference inactive | Scp1 DSF inactive
COc1cc(OC)cc(C2=Cc3ccccc3C(CC(C)=O)N2c2ccc(C#CC3(N)CCCCC3)cc2)c1 (stereo unspecified)	none (no result: Rpn11 inh, Scp1 inh, STEP inh, DNMT1 inh)
COc1cccc(OCCOc2ccc(/C=C3/SC(=S)NC3=O)cc2)c1	Scp1 inh 56.4 | Scp1 confirm inactive | MG interference inactive
N#CCCn1cc(/C=N/NC(=O)c2ccncc2)c(-c2ccc(F)cc2)n1	none
COc1cccc(C(=O)Nc2ccccc2C(=O)N2CCCC2)c1	none
O=C(NCC1CCCN(C(=O)c2cccc(C(F)(F)F)c2)C1)c1ccc(F)cc1 (stereo unspecified)	none
CCOc1cc(C=NN=C2c3ccccc3-c3ccccc32)ccc1O	none
Cn1ncc(C#N)c1/N=C/N(Cc1ccccc1)Cc1ccccc1	Scp1 inh 73 | Scp1 confirm inactive | MG interference inactive
COc1ccc(C(=O)NCCc2c[nH]c3ccc(OC)cc23)cc1	none
O=C1C2CC=CCC2C(=O)N1c1ccc(N2CCN(c3ccccn3)CC2)c([N+](=O)[O-])c1 (stereo unspecified)	none
COc1cccc(NC(=O)c2cc(-c3ccco3)nc3ccccc23)c1	Scp1 inh 66 | Scp1 confirm 31 | MG interference inactive | Scp1 DSF inactive
COc1ccc(OCC(=O)Nc2nnc(S(=O)(=O)N3CCCCCC3)s2)cc1	none
O=C(NC(=O)c1ccccc1O)c1ccc(C(F)(F)F)cc1	Scp1 inh 83 | Scp1 confirm 68 | MG interference inactive | Scp1 DSF inactive
Cc1cc(C)cc(N(CCC#N)C(=O)COC(=O)c2ccc(OCc3c(C)noc3C)cc2)c1	Scp1 inh 51 | Scp1 confirm inactive | MG interference inactive
COc1ccc(C(C)=O)cc1Cn1c(C)c(C(=O)NCc2cccc(C)c2)sc1=O	none (no result: Scp1 inh)
O=C(O)c1cccc2c1-c1ccc(Cl)cc1C2=O	none
O=C(Nc1ccccc1F)c1cc(-c2ccco2)nc2ccccc12	Scp1 inh 68 | Scp1 confirm 51 | MG interference inactive | Scp1 DSF inactive
